An excerpt weighted towards active compounds, which were near 1.4% of everything screened.
Thrombin inh = human alpha-thrombin inhibitors, primary screen, counter-screen for coagulation protease inhibitor project, biochemical, 1536-well, fluorogenic AMC substrate; AID 1046, 2008; Boc-VPR-AMC fluorogenic substrate cleavage; 0.26% of 220,000 active; inhibition, % at 5 µM;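 active means inhibition at or above 40%; inactive means inhibition below 40%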
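Material: human alpha-thrombin enzyme / Medium: pH 7.5 Tris (50 mM) with NaCl 150 mM, Tween 20 0.05% / Compound: single-point dosing at 5 µM, 0.2% DMSO / Incubation: enzyme reaction carried out at room temperature / Detection: AMC fluorescence, 355/460 nm / Read-out basis: percent inhibition scaled between no-compound controls and no-enzyme blanks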
FXIIa inh 1536 = human FXIIa protease inhibitors, primary screen, biochemical, 1536-well; Coagulation factor XII (Homo sapiens), P00748; purified FXIIa, Boc-QGR-AMC fluorogenic substrate, 2 h; inhibition, % at 5 µM; 0.3% of 220,000 active; AID 800, 2007; in the data active means inhibition above about 40%
Target sequence (P00748 20-372 limits assumed): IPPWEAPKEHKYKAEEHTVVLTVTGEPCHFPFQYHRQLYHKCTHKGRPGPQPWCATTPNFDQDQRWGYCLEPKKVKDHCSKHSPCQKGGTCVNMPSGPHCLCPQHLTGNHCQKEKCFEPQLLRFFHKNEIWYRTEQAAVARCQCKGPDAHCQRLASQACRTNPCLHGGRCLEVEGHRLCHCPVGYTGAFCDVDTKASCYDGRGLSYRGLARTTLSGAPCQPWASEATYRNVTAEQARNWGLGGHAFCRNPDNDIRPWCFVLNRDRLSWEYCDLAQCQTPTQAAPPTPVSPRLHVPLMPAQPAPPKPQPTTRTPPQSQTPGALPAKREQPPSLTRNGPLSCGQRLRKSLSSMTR
Target sequence (P00748 373-615 limits assumed): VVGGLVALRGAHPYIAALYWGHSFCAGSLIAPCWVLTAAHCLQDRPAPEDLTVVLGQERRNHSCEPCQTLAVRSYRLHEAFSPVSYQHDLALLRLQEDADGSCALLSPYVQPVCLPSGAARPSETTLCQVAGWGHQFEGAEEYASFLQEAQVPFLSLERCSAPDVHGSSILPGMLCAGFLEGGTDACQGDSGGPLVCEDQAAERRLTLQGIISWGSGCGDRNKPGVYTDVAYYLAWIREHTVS
KLK5 inh = human KLK5 protease inhibitors, primary screen, biochemical, 1536-well; Kallikrein-5 (Homo sapiens), Q9Y337; recombinant hK5, fluorogenic AMC substrate cleavage; inhibition, % at 5 µM; 0.59% of 210,000 active; AID 873, 2007;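 active means inhibition of 40% or more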
FXIa inh = human FXIa protease inhibitors, primary screen, biochemical, 1536-well; 0.14% of 220,000 active; inhibition, % at 5 µM; purified FXIa, Boc-Glu-Ala-Arg-AMC fluorogenic substrate;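 active means inhibition of at least 40%; inactive means inhibition below 40%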;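 further: fluorescence of freed AMC excited at 355 nm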
m-calpain inh = inhibitors of pig calpain II, primary screen, biochemical, fluorogenic peptide substrate, 1536-well. purified calpain II, 30 min. inhibition, % at 16 µM. 0.37% of 220,000 active;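 active means inhibition above about 50%, limit read from the data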
Each line names hits and unclear results; the compound was inactive in the other large screens.

NC(=O)c1ccccc1NC(=O)/C=C/C(=O)O	none
CC(C)OC(=O)CSc1nnc(COc2ccc([N+](=O)[O-])cc2)n1C	m-calpain inh 52
CCc1ccccc1NC(=O)c1nnn(CC(=O)Nc2cccc(C)c2)c1N	KLK5 inh 43.2
COc1cccc(-c2nn(-c3ccccc3)cc2CN(C)Cc2ccno2)c1	none
C(=N\c1ncnc2sccc12)/NOCc1ccccc1	none
O=C(C[n+]1cc(-c2ccc(F)cc2)n2c1CCC2)Nc1nc(-c2ccccc2)cs1	none
Cc1cccc(/N=C/c2c(O)[nH]c3ccccc23)n1	none
CCN1CCN(C(=O)c2ccc(COc3ccc(Cl)cc3)o2)CC1	none
CCC(=O)Nc1cc2c(cc1C(=O)c1ccccc1)OCCO2	none
CC1(C)CC(=O)c2cc(OCC(=O)O)ccc2O1	none
CCc1cccc2c(C(=O)CSc3nnc(-c4ccncc4)n3C)c[nH]c12	none
Cc1cc(Br)ccc1SCC(=O)OCC(=O)c1c(N)n(C)c(=O)n(C)c1=O	m-calpain inh 77
CN(C)c1ccc(N=Nc2ccccc2C(=O)OCC(=O)NCC2CCCCC2)cc1	KLK5 inh 48.2
Cc1nnc(Sc2cc(NCCO)c([N+](=O)[O-])c3nonc23)s1	m-calpain inh 82.3
Cc1cc(Cl)ccc1NNC(=O)c1cccs1	none
Cc1cc(C)n(C(=O)CNc2cccc(Cl)c2C)n1	FXIIa inh 1536 44, KLK5 inh 46
O=C(c1ccc2c(c1)OCO2)N1CCN(c2ccccc2F)CC1	none
CCOC(=O)c1sc(N(C)C(C)=O)nc1C	FXIIa inh 1536 42.1
COc1ccccc1N=Cc1nc(-c2ccccc2)oc1OC(C)=O	FXIa inh 43
COc1cc(C=O)cc(OC)c1OS(=O)(=O)c1ccc(NC(C)=O)cc1	none
O=C1c2ccc(-c3ccc4c(c3)C(=O)N(CCO)C4=O)cc2C(=O)N1CCO	KLK5 inh 45.5, FXIa inh 53.1
Cn1cccc1-c1nc2ccc(NC(=O)c3ccc([N+](=O)[O-])cc3)cc2[nH]1	none
Clc1ccc(CON/C=N/c2ncnc3sccc23)cc1	KLK5 inh 77.5
Clc1ccc(OCc2nc(-c3ccccn3)no2)c(Br)c1	none
Cc1cc(C)n(CC(O)COCc2ccco2)n1 (configuration not stated)	none
CCn1cc(C(=O)NCc2ccc3c(c2)OCO3)c(=O)c2cc(S(=O)(=O)N(C)C)ccc21	Thrombin inh 55
COC(=O)c1ccc(OCC(=O)c2ccc(C)c(C)c2)cc1	none
CC(C)(C)c1[nH]c2ccccc2c1/C=N/O	none
COc1cc(NC(=O)C(F)(F)F)cc(OC)c1	none
Cc1cc(F)ccc1N1CCC(N2CCN(CCC(C)C)C(CCO)C2)CC1 (configuration not stated)	Thrombin inh 45, KLK5 inh 42
CCCCCc1ccc(OCCCC[n+]2ccc(C)cc2)c(CCCCC)c1	KLK5 inh 40
O=C(O)CC(Cc1ccc(Cl)cc1)C(=O)Nc1ccc([N+](=O)[O-])cc1 (configuration not stated)	m-calpain inh 69
Cc1cc(=O)[nH]c2c1c(C)nn2C1CCCC1	KLK5 inh 54
O=S(=O)(c1cccc(-c2nc3ccccc3s2)c1)N1CCCC1	none
COC(=O)C1CCN(C(=O)C2CCCCC2)CC1	none
CC(C)(C)n1nnnc1C(c1ccncc1)N(Cc1ccccc1)Cc1ccco1 (configuration not stated)	none
CCn1cc(C(=O)NCc2ccc3c(c2)OCO3)c(=O)c2cc(S(=O)(=O)N3CCOCC3)ccc21	Thrombin inh 93
Cc1cc(C)n(S(=O)(=O)c2ccc3ccccc3c2)n1	none
CSc1ccccc1Sc1cc(C(=O)O)c2ccccc2n1	none
O=C(O)Cc1csc2ccccc12	none
Cc1ccccc1Nc1nnc(SCc2nc3ccccc3c(=O)[nH]2)s1	none
O=C(NCc1ccc2c3c(cccc13)C(=O)N2)c1cccs1	FXIIa inh 1536 42, KLK5 inh 56, FXIa inh 57
Nc1nc(-c2ccco2)c(-c2ccco2)s1	none
CCc1c(C)nc2ncnn2c1N1CCC(C(=O)Nc2ccc(C)cc2)CC1	none
CSc1nc(-c2ccccc2)nn1C(=O)c1ccc(Cl)cc1	Thrombin inh 84.2, KLK5 inh 68.0
Cc1cc(C)nc(SCCS(=O)(=O)Cc2ccccc2)n1	KLK5 inh 115
COc1ccc(/C=N/NC(=O)c2sc3nc(C)cc(C)c3c2N)cc1	Thrombin inh 42, FXIIa inh 1536 87, KLK5 inh 48
Cc1onc(-c2ccccc2)c1C(=O)NCc1cccs1	none
Cc1ccc(CNC(=O)c2oc3ccc(S(=O)(=O)N4CCOCC4)cc3c2C)cc1	m-calpain inh 57
Cn1c(N)c(C(=O)COC(=O)C2CCC(C(C)(C)C)CC2)c(=O)n(C)c1=O (configuration not stated)	m-calpain inh 110
CSc1nc(-c2ccc(Cl)cc2)nn1C(=O)c1ccccc1	KLK5 inh 63.3
CC(=O)N1CCC(N2CCN(c3ccccc3F)CC2)CC1	FXIIa inh 1536 59.5
Cc1ccc(/C=N/n2cnnc2)s1	KLK5 inh 52.7
CCn1c(SCC(N)=O)nnc1C(C)C	Thrombin inh 97
Cn1c(=O)c2c(nc(SCCN3CCOCC3)n2Cc2ccc(F)cc2)n(C)c1=O	KLK5 inh 52
O=C(CSc1nc2ccccc2c(=O)n1-c1ccccc1)N1CCCc2ccccc21	none
COc1ccc(NC(=O)c2oc3ccc(S(=O)(=O)N4CCC5(CC4)OCCO5)cc3c2C)cc1	KLK5 inh 100
CCn1cc(C(=O)NCc2cccnc2)c(=O)c2cc(F)c(N3CCN(C(=O)c4ccco4)CC3)cc21	FXIIa inh 1536 41
Nn1c(SCC(=O)N2CCc3ccccc3C2)nnc1-c1cccs1	KLK5 inh 52.4
COCC(C)n1c(C)cc(C(=O)COC(=O)CNC(=O)c2ccccc2)c1C (configuration not stated)	none
O=C(CN(C(=O)CSc1nnc(COc2ccccc2)o1)c1ccc(F)cc1)NC1CCCC1	none
CCC(=O)N/C(=N/c1nc(C)cc(C)n1)Nc1cccc(OC)c1	Thrombin inh 94
CC(=O)Nc1cc2c(cc1C(=O)c1ccccc1)OCCO2	KLK5 inh 49.2
Cc1ccc(C)c(OCCCC(=O)Nc2nccs2)c1	m-calpain inh 69
O=C(O)CSCC(=O)NCc1cccc(C(F)(F)F)c1	Thrombin inh 40
Fc1ccc(N2CCN(c3nnnn3-c3ccccc3)CC2)cc1	none
OC(COCC1COc2ccccc2O1)CN1CCCCC1 (configuration not stated)	none
